Test [1] can be described thus: Uptake ratio Ki of norepinephrine relative to serotonin (5-HT) at monoamine transporter.
Test [2] in a line: Uptake ratio Ki of norepinephrine relative to dopamine at monoamine transporter.
The target of test [3] is Sodium-dependent dopamine transporter (Rattus norvegicus, UniProt P23977). In words: Ability to inhibit high affinity reuptake of [3H]DA from dopamine transporter into nerve endings synaptosomes. In kind it is subcellular, Brain. The essentials: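 Rat striatal P2 synaptosomes in modified KRH buffer (pH 7.4, with nialamide), preincubated with drug for 30 min at 4 °C, then 15 min at 37 °C. Uptake of [3H]DA (~5 nM final) ran for 5 min and was stopped by cold Na-free buffer and filtration. IC50 from six concentrations in triplicate; Ki by Cheng–Prusoff, 2–4 experiments.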

The nature of test [4]: Uptake ratio Ki of dopamine relative to serotonin (5-HT) at monoamine transporter.
Test [5] has as its target Norepinephrine transporter (Rattus norvegicus, UniProt Q9WTR4). In words: Ability to inhibit high affinity reuptake of [3H]-NE (Norepinephrine transporter) into nerve ending synaptosomes prepared from brain regions. The format is subcellular.
Test [6] deals with Sodium-dependent serotonin transporter (Rattus norvegicus, UniProt P31652). In words: Inhibition of high affinity re-uptake of [3H]5-HT (serotonin) into nerve ending synaptosomes. The format is subcellular, Brain. The essentials:
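Synaptosomes (P2) from rat midbrain in modified KRH buffer (pH 7.4, with nialamide), preincubated with drug for 30 min at 4 °C, then 15 min at 37 °C. [3H]5-HT (~5 nM final) uptake ran for 5 min, then filtration and scintillation counting. IC50 from six concentrations in triplicate; Ki by Cheng–Prusoff, 2–4 experiments.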

Some results are limits rather than exact numbers.

Chain of Sodium-dependent dopamine transporter (P23977 whole entry): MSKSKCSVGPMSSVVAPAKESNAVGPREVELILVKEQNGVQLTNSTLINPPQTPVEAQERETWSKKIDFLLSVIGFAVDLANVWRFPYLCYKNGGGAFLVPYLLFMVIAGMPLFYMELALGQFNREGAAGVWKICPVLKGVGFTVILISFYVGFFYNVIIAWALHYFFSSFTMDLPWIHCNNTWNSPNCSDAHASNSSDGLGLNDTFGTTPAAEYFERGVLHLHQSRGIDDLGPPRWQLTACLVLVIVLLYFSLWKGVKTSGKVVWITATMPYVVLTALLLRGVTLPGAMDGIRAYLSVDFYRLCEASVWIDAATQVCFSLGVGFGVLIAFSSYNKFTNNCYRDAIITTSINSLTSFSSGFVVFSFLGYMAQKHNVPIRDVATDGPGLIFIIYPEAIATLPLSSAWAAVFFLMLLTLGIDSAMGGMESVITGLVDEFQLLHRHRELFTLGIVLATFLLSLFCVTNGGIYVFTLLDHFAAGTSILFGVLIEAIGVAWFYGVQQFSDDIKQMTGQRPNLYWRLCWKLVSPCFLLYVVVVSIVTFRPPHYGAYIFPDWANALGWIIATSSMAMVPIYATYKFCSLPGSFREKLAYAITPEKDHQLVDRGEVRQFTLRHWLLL
Chain of Norepinephrine transporter (Q9WTR4 whole entry): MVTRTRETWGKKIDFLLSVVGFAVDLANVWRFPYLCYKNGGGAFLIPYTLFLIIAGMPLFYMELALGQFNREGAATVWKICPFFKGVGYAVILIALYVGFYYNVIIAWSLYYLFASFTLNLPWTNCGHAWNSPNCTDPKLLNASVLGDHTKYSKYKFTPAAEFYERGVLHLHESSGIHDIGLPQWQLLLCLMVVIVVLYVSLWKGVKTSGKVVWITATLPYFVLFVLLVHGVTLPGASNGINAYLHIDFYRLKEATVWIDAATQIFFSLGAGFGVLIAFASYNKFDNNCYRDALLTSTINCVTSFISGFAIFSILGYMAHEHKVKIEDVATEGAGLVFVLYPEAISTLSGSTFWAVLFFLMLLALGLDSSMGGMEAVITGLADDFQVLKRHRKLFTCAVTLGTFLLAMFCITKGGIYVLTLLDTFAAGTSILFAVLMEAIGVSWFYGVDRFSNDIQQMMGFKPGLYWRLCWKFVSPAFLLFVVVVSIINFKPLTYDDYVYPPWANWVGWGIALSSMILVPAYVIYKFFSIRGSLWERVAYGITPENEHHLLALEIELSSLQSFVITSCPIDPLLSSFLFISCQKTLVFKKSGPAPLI
Chain of Sodium-dependent serotonin transporter (P31652 whole entry): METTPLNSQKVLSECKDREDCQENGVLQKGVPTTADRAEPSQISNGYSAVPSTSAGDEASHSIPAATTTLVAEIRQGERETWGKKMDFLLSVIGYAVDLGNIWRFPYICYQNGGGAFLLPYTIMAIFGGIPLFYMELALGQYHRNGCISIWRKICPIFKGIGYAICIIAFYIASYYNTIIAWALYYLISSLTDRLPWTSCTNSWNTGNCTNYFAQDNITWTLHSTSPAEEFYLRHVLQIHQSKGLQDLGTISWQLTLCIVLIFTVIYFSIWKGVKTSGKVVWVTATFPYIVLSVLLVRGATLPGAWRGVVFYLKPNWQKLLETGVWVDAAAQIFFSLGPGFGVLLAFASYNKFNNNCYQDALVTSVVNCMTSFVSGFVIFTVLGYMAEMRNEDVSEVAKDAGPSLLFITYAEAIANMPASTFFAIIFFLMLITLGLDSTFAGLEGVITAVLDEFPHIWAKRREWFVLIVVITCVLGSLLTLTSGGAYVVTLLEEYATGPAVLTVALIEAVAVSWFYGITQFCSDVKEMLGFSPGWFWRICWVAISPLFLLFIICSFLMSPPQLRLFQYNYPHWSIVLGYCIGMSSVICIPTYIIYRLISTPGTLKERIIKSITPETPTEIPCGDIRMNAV

The term Ki denotes a measure of affinity in units of concentration, obtained from inhibition or displacement. Lower therefore signals a stronger hold on the target. As to `CC(=O)OCC1C2CC3CCC1N3C/C2=C\c1ccc2ccccc2c1` (stereo not drawn), the Ratio stood at 153 in test [1], 1.03 in test [2] and 148 in test [4]. Also, the inhibition constant (Ki) was 0.652 µM in test [3], 0.672 µM in test [5] and 0.0044 µM in test [6].

Consider `O=C(OCC1C2CC3CCC1N3C/C2=C\c1ccc2ccccc2c1)c1ccccc1` (stereo not drawn), for which the Ratio in test [1] was found to be 32200; in test [2], 0.58; in test [4] it was 55300. In addition, the inhibition constant (Ki) in test [3] was determined as 5.53 µM; in test [5], 3.22 µM; in test [6], 0.0001 µM.

Regarding `COC(=O)C1C2CC3CCC1N3C/C2=C\c1ccc(F)cc1` (stereo not drawn), the Ratio was determined as 1.7 in test [1], 0.09 in test [2] and 19.7 in test [4]. For the same molecule, the Ki in test [3] is 6.62 µM; in test [5], 0.584 µM; in test [6], 0.335 µM.

Consider `COC(=O)C1C2CC3CCC1N3C/C2=C\c1cccc(Cl)c1Cl` (stereo not drawn), for which the Ratio was determined as 3.4 in test [1], 1.42 in test [2] and 2.4 in test [4]. Further, the Ki in test [3] is 0.85 µM; in test [5], 1.21 µM; in test [6], 0.354 µM.

Regarding `COC(=O)C1C2CC3CCC1N3C/C2=C\c1cccc(Cl)c1` (stereo not drawn), the results for the Ratio in test [1], in test [2] and in test [4] were 4.3, 0.03 and 145, respectively. The values for the Ki in test [3], in test [5] and in test [6] were 7.78 µM, 0.231 µM and 0.0536 µM, respectively.

In the case of `CC(C)OC(=O)C1C2CC3CCC1N3C/C2=C\c1ccc(Cl)c(Cl)c1` (stereo not drawn), the Ratio in test [1] is 3.8; in test [2], 0.25; in test [4] it was 15. The Ki in test [3] amounted to 1.29 µM; in test [5], 0.325 µM; in test [6], 0.0857 µM.

For `O=C(OCC1C2CC3CCC1N3C/C2=C\c1cccc(Cl)c1)c1ccccc1` (stereo not drawn), the figures for the Ratio in test [1], in test [2] and in test [4] were 598, 1.63 and 367, respectively. In addition, the values for the Ki in test [3], in test [5] and in test [6] were 4.04 µM, 6.58 µM and 0.011 µM, respectively.

For `COC(=O)C1C2CC3CCC1N3C/C2=C\c1cccc2ccccc12` (stereo not drawn), the Ratio in test [1] amounted to 44; in test [2], 0.55; in test [4], 80.3. In addition, the inhibitory constant (Ki) in test [3] came out at 9.72 µM; in test [5], 5.37 µM; in test [6], 0.121 µM.

Turning to `O=C(Oc1ccccc1)C1C2CC3CCC1N3C/C2=C\c1ccc(Cl)c(Cl)c1` (stereo not drawn), the Ratio in test [1] amounted to 49.9; in test [2] it was 0.54; in test [4] it was 91.9. The inhibitory constant (Ki) in test [3] stood at 4.44 µM; in test [5], 2.41 µM; in test [6] it was 0.0483 µM.

Take `COC(=O)C1C2CC3CCC1N3C/C2=C\c1cc(Cl)cc(Cl)c1` (stereo not drawn): the results for the Ratio in test [1], in test [2] and in test [4] were 9.4, 0.73 and 12.8, respectively. Besides, the values for the Ki in test [3], in test [5] and in test [6] were 5.6 µM, 4.1 µM and 0.437 µM, respectively.

With `CC(=O)OCC1C2CC3CCC1N3C/C2=C\c1ccc(Cl)c(Cl)c1` (stereo not drawn), the Ratio in test [1] was 399; in test [2], 0.34; in test [4], 1170. The inhibitory constant (Ki) was 1.87 µM in test [3], 0.638 µM in test [5] and 0.0016 µM in test [6].

For the molecule `COC(=O)C1C2CC3CCC1N3C/C2=C\c1ccc(I)cc1Cl` (stereo not drawn), the results for the Ratio in test [1], in test [2] and in test [4] were 6.9, 0.08 and 89.7, respectively. Also, the inhibition constant (Ki) in test [3] stood at 6.64 µM; in test [5], 0.508 µM; in test [6], 0.074 µM.

As to `COC(=O)C1C2CC3CCC1N3C/C2=C\c1ccc(Br)c(Cl)c1` (stereo not drawn), the Ratio in test [1] was 200; in test [2] it was 0.08; in test [4], 2360. The Ki in test [3] turned out to be 5.42 µM; in test [5] it was 0.459 µM; in test [6], 0.0023 µM.

Take `O=C(OCC1C2CC3CCC1N3C/C2=C\c1ccc(Cl)c(Cl)c1)c1ccc2ccccc2c1` (stereo not drawn): the Ratio in test [1] is 640; in test [2] it was less than 0.6; in test [4] it was greater than 1070. Also, the inhibitory constant (Ki) in test [3] was greater than 10 µM; in test [5], 5.95 µM; in test [6], 0.0093 µM.

For the molecule `COC(=O)C1C2CC3CCC1N3C/C2=C\c1ccc(Cl)cc1` (stereo not drawn), the results for the Ratio in test [1], in test [2] and in test [4] were 6, 0.24 and 24.8, respectively. Further, the inhibitory constant (Ki) in test [3] is 0.853 µM; in test [5] it was 0.208 µM; in test [6], 0.0343 µM.

On to `CN(C)C(=O)C1C2CC3CCC1N3C/C2=C\c1ccc(Cl)c(Cl)c1` (stereo not drawn), for which the Ratio in test [1] is 69.9; in test [2] it was 0.3; in test [4], 231. In addition, the Ki worked out at 6.68 µM in test [3], 2.02 µM in test [5] and 0.0289 µM in test [6].

As to `COC(=O)C1C2CC3CCC1N3C/C2=C\c1ccc(F)c(F)c1` (stereo not drawn), the figures for the Ratio in test [1], in test [2] and in test [4] were 3.9, 0.05 and 73.7, respectively. Also, the Ki in test [3] amounted to 7.44 µM; in test [5], 0.394 µM; in test [6] it was 0.101 µM.

As to `CC(=O)OCC1C2CC3CCC1N3C/C2=C\c1cccc(Cl)c1` (stereo not drawn), the Ratio in test [1] worked out at 12.7; in test [2], 0.2; in test [4] it was 64.4. Moreover, the figures for the inhibition constant (Ki) in test [3], in test [5] and in test [6] were 5.98 µM, 1.18 µM and 0.0929 µM, respectively.

The values above are taken from ChEMBL document CHEMBL1135937, “Further studies on conformationally constrained tricyclic tropane analogues and their uptake inhibition at monoamine transporter sites: synthesis of (Z)-9-(substituted arylmethylene)-7-azatricyclo[4.3.1.0(3,7)]decanes as a novel class of serotonin transporter inhibitors” (J Med Chem, 2002).
